Values after ≈ are worked out from the molar mass of the structure shown. Active and inactive are the calls of the source. The calls are words filed in the database; no cut-off is given here.
Tests used:
Rattus norvegicus [1] = assay: Effect on heart rate in anesthetized Wistar rat assessed as number of Q-T-intervals at 40 mg/kg, ip after 60 mins by electrocardiography; format: functional; conditions: route intraperitoneal
Summary of the method: (§1)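 Wistar rats (250–300 g) anaesthetised with thiopental 60 mg/kg ip, then given compound ip at 40 mg/kg in 0.5% aqueous methyl cellulose. ECG recorded by transducer, with heart rate (beats/min) and P–Q, QRS and Q–T intervals (ms) taken at 0, 15, 30, 45 and 60 min after dosing.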

Rattus norvegicus [2] = assay: Cardiovascular effect in anaesthetized Wistar rat assessed as mean arterial pressure at 40 mg/kg, ip after 60 mins; format: functional, Artery; conditions: route intraperitoneal
Summary of the method: (§2)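 Adult normotensive Wistar rats (250–300 g) under thiopental (60 mg/kg ip). Right carotid artery cannulated with a heparinised catheter (20 IU/mL in saline, flushed every 30 min) connected to a pressure transducer. Measurement began one hour after surgery. Compound given ip at 40 mg/kg in 0.5% methyl cellulose, with mean arterial pressure read at 0, 15, 30, 45 and 60 min.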

Rattus norvegicus [3] = assay: Effect on heart rate in anesthetized Wistar rat assessed as number of beats per minutes at 40 mg/kg, ip after 60 mins by electrocardiography; format: functional; conditions: route intraperitoneal; summary of the method: as §1
Rattus norvegicus [4] = assay: Vasorelaxation activity […] assessed as inhibition of norepinephrine-induced contraction of aorta ring at 0.1 mg/ml; format: functional
Summary of the method: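 Isolated Wistar rat aorta rings in physiological salt solution at 37 °C, gassed 95% O2/5% CO2, isometric tension, 60 min equilibration. After contraction plateau, test compound (0.1 mg/mL) added cumulatively; EC50 (g/mL) derived from cumulative concentration–response curves against norepinephrine.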

Rattus norvegicus [5] = assay: Effect on heart rate in anesthetized Wistar rat assessed as number of beats per minutes at 40 mg/kg, ip after 15 mins by electrocardiography; format: functional; conditions: route intraperitoneal; summary of the method: as §1
Rattus norvegicus [6] = assay: Effect on heart rate in anesthetized Wistar rat assessed as number of P-Q-intervals at 40 mg/kg, ip after 30 mins by electrocardiography; format: functional; conditions: route intraperitoneal; summary of the method: as §1
Rattus norvegicus [7] = assay: Cardiovascular effect in anaesthetized Wistar rat assessed as mean arterial pressure at 40 mg/kg, ip after 30 mins; format: functional, Artery; conditions: route intraperitoneal; summary of the method: as §2
Rattus norvegicus [8] = assay: Effect on heart rate in anesthetized Wistar rat assessed as number of QRS complex at 40 mg/kg, ip after 15 mins by electrocardiography; format: functional; conditions: route intraperitoneal; summary of the method: as §1
Rattus norvegicus [9] = assay: Cardiovascular effect in anaesthetized Wistar rat assessed as mean arterial pressure at 40 mg/kg, ip after 15 mins; format: functional, Artery; conditions: route intraperitoneal; summary of the method: as §2
Rattus norvegicus [10] = species: Rattus norvegicus; assay: NO release in Wistar rat by Griess reagent assay in presence of L-cysteine relative to control
Rattus norvegicus [11] = assay: Effect on heart rate in anesthetized Wistar rat assessed as number of beats per minutes at 40 mg/kg, ip after 30 mins by electrocardiography; format: functional; conditions: route intraperitoneal; summary of the method: as §1
Rattus norvegicus [12] = assay: Effect on heart rate in anesthetized Wistar rat assessed as number of P-Q-intervals at 40 mg/kg, ip after 15 mins by electrocardiography; format: functional; conditions: route intraperitoneal; summary of the method: as §1
Rattus norvegicus [13] = assay: Effect on heart rate in anesthetized Wistar rat assessed as number of beats per minutes at 40 mg/kg, ip after 45 mins by electrocardiography; format: functional; conditions: route intraperitoneal; summary of the method: as §1
Rattus norvegicus [14] = assay: Effect on heart rate in anesthetized Wistar rat assessed as number of Q-T-intervals at 40 mg/kg, ip after 45 mins by electrocardiography; format: functional; conditions: route intraperitoneal; summary of the method: as §1
Rattus norvegicus [15] = assay: Effect on heart rate in anesthetized Wistar rat assessed as number of Q-T-intervals at 40 mg/kg, ip after 30 mins by electrocardiography; format: functional; conditions: route intraperitoneal; summary of the method: as §1
Rattus norvegicus [16] = assay: Effect on heart rate in anesthetized Wistar rat assessed as number of P-Q-intervals at 40 mg/kg, ip after 60 mins by electrocardiography; format: functional; conditions: route intraperitoneal; summary of the method: as §1
Rattus norvegicus [17] = assay: Effect on heart rate in anesthetized Wistar rat assessed as number of P-Q-intervals at 40 mg/kg, ip after 45 mins by electrocardiography; format: functional; conditions: route intraperitoneal; summary of the method: as §1
Rattus norvegicus [18] = assay: Cardiovascular effect in anaesthetized Wistar rat assessed as mean arterial pressure at 40 mg/kg, ip after 45 mins; format: functional, Artery; conditions: route intraperitoneal; summary of the method: as §2
Rattus norvegicus [19] = assay: Effect on heart rate in anesthetized Wistar rat assessed as number of QRS complex at 40 mg/kg, ip after 30 mins by electrocardiography; format: functional; conditions: route intraperitoneal; summary of the method: as §1
Rattus norvegicus [20] = assay: Effect on heart rate in anesthetized Wistar rat assessed as number of QRS complex at 40 mg/kg, ip after 60 mins by electrocardiography; format: functional; conditions: route intraperitoneal; summary of the method: as §1
Rattus norvegicus [21] = assay: Effect on heart rate in anesthetized Wistar rat assessed as number of Q-T-intervals at 40 mg/kg, ip after 15 mins by electrocardiography; format: functional; conditions: route intraperitoneal; summary of the method: as §1
Rattus norvegicus [22] = assay: Effect on heart rate in anesthetized Wistar rat assessed as number of QRS complex at 40 mg/kg, ip after 45 mins by electrocardiography; format: functional; conditions: route intraperitoneal; summary of the method: as §1
Rattus norvegicus [23] = assay: Antiarrhythmic activity in anaesthetized Wistar rat assessed as decrease in BaCl2-induced cardiac rhythm disturbance at 40 mg/kg, ip 60 mins before arrhythmogen challenge; format: functional, organism-based; parameters: dose 40 mg/kg; conditions: Heart
Summary of the method: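 Rats (thiopental 60 mg/kg ip anaesthesia) given test compound ip at 40 mg/kg, suspended in 0.5% aqueous methyl cellulose, 60 min before iv barium chloride (32 mg/kg) to evoke arrhythmia. Scored by reduction of rhythm disturbances (premature ventricular beats, ventricular tachycardia, fibrillation) and mortality.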

EC50 (Rattus norvegicus [4])	SMILES	Activity (Rattus norvegicus [1])	Activity (Rattus norvegicus [2])	Activity (Rattus norvegicus [3])	Activity (Rattus norvegicus [5])	Activity (Rattus norvegicus [6])	Activity (Rattus norvegicus [7])	Activity (Rattus norvegicus [8])	Activity (Rattus norvegicus [9])	% NO release (Rattus norvegicus [10])	Activity (Rattus norvegicus [11])	Activity (Rattus norvegicus [12])	Activity (Rattus norvegicus [13])	Activity (Rattus norvegicus [14])	Activity (Rattus norvegicus [15])	Activity (Rattus norvegicus [16])	Activity (Rattus norvegicus [17])	Activity (Rattus norvegicus [18])	Activity (Rattus norvegicus [19])	Activity (Rattus norvegicus [20])	other results
49 µg/mL (≈ 80.5 µM)	O=C(CO[N+](=O)[O-])NNC(=O)c1ccc(NCC(O)CN2C(=O)/C(=C/c3ccc(F)cc3)S/C2=N/c2ccccc2)cc1 (centres undefined)	66.4	85.23 mmHg	300.39	300.28	52.2	78.92 mmHg	22.8	84.89 mmHg	0.23%	289.83	51.7	294.11	68.2	68.6	52.2	52.4	80.53 mmHg	23.6	22	Activity (Rattus norvegicus [21]): 67.8; Activity (Rattus norvegicus [22]): 23.2
32.4 µg/mL (≈ 53.3 µM)	O=C(CO[N+](=O)[O-])NNC(=O)c1ccc(NCC(O)CN2C(=O)/C(=C/c3ccc(O)cc3)S/C2=N/c2ccccc2)cc1 (centres undefined)	74.4	77.31 mmHg	278.31	290.03	56	68.96 mmHg	20.4	79.52 mmHg	0.3%	272.68	55.2	258.51	77.2	76	54.8	56.2	63.34 mmHg	21.4	20.6	Activity (Rattus norvegicus [23]): Active; Activity (Rattus norvegicus [21]): 74.8; Activity (Rattus norvegicus [22]): 22.4
60.3 µg/mL (≈ 88.5 µM)	COc1cc(/C=C2\S/C(=N/c3ccccc3)N(CC(O)CNc3ccc(C(=O)NNC(=O)CO[N+](=O)[O-])cc3)C2=O)cc(OC)c1OC (centres undefined)	83.8	81.25 mmHg	291.2	301.97	56.2	73.93 mmHg	21.2	82.81 mmHg	0.32%	293.35	55	277.12	82.2	80.8	54.8	57.6	62.69 mmHg	22	22.8	Activity (Rattus norvegicus [21]): 79.6; Activity (Rattus norvegicus [22]): 23.2
28.2 µg/mL (≈ 46.6 µM)	Cc1ccc(/C=C2\S/C(=N/c3ccccc3)N(CC(O)CNc3ccc(C(=O)NNC(=O)CO[N+](=O)[O-])cc3)C2=O)cc1 (centres undefined)	72.2	88.93 mmHg	297.59	303.44	51.2	79.16 mmHg	23.2	91.1 mmHg	0.27%	291.92	49.6	279.98	74.8	73.4	50.2	52	72.21 mmHg	23.6	22.8	Activity (Rattus norvegicus [21]): 72.8; Activity (Rattus norvegicus [22]): 24

Second part, the compound before the results:

SMILES	EC50 (Rattus norvegicus [4])	Activity (Rattus norvegicus [1])	Activity (Rattus norvegicus [2])	Activity (Rattus norvegicus [3])	Activity (Rattus norvegicus [5])	Activity (Rattus norvegicus [6])	Activity (Rattus norvegicus [7])	Activity (Rattus norvegicus [8])	Activity (Rattus norvegicus [9])	% NO release (Rattus norvegicus [10])	Activity (Rattus norvegicus [11])	Activity (Rattus norvegicus [12])	Activity (Rattus norvegicus [13])	Activity (Rattus norvegicus [14])	Activity (Rattus norvegicus [15])	Activity (Rattus norvegicus [16])	Activity (Rattus norvegicus [17])	Activity (Rattus norvegicus [18])	Activity (Rattus norvegicus [19])	Activity (Rattus norvegicus [20])	other results
O=C(CO[N+](=O)[O-])NNC(=O)c1ccc(NCC(O)CN2C(=O)/C(=C/C=C/c3ccccc3)S/C2=N/c2ccccc2)cc1 (centres undefined)	34.7 µg/mL (≈ 56.2 µM)	73.4	90.58 mmHg	308.77	307.46	53.6	77.54 mmHg	21	84.86 mmHg	0.24%	295.42	52.4	302.23	74.8	75.8	52.4	53.6	80.16 mmHg	22.4	20.4	Activity (Rattus norvegicus [21]): 74.6; Activity (Rattus norvegicus [22]): 21.4
O=C(CO[N+](=O)[O-])NNC(=O)c1ccc(NCC(O)CN2C(=O)/C(=C/c3ccccc3)S/C2=N/c2ccccc2)cc1 (centres undefined)	34.7 µg/mL (≈ 58.7 µM)	86.2	71.29 mmHg	291.8	292.18	53.6	62.21 mmHg	19.4	78.67 mmHg	0.33%	269.11	52.2	276.83	84.6	63.2	55.4	54.2	67.54 mmHg	21.2	21.6	Activity (Rattus norvegicus [23]): Active; Activity (Rattus norvegicus [21]): 81.8; Activity (Rattus norvegicus [22]): 20.6
O=C(CO[N+](=O)[O-])NNC(=O)c1ccc(NCC(O)CN2C(=O)/C(=C/c3cccc([N+](=O)[O-])c3)S/C2=N/c2ccccc2)cc1 (centres undefined)	141 µg/mL (≈ 222 µM)	70.4	90.29 mmHg	315.86	318.61	57.8	85.08 mmHg	21.4	87.32 mmHg	0.21%	295.46	57	302.16	71.8	72.4	55.6	56.2	85.87 mmHg	22.4	20.4	Activity (Rattus norvegicus [23]): inactive; Activity (Rattus norvegicus [21]): 71.4; Activity (Rattus norvegicus [22]): 21.8
CC(C)NCC(O)COc1ccc(CC(N)=O)cc1 (centres undefined) [ATENOLOL]			69.93 mmHg				63.44 mmHg		79.01 mmHg									65.24 mmHg			
O=C(CO[N+](=O)[O-])NNC(=O)c1ccc(NCC(O)CN2C(=O)/C(=C/c3ccccc3O)S/C2=N/c2ccccc2)cc1 (centres undefined)	45.7 µg/mL (≈ 75.4 µM)	72.8	76.24 mmHg	294.57	298.24	54.2	72.44 mmHg	21.2	82.91 mmHg	0.29%	291.85	51.4	279.28	75.4	74.4	52.8	54.6	64.32 mmHg	22.4	20.8	Activity (Rattus norvegicus [23]): Active; Activity (Rattus norvegicus [21]): 73.2; Activity (Rattus norvegicus [22]): 23.4

— ChEMBL document CHEMBL1139305, “Design, synthesis and pharmacological screening of novel antihypertensive agents using hybrid approach” (Bioorg Med Chem, 2009)
